Data published in ChEMBL document CHEMBL3091462 (J Nat Prod, 2013).
Active and inactive are the calls of the source. The calls are words filed in the database; no cut-off is given here.

How the values were obtained:
SW-620 [1] = test: Cell cycle arrest in human SW620 cells assessed as accumulation at G2/M phase at 2 uM after 48 hrs using propidium iodide staining by flow cytometry (reference value: 9.1 +/- 0.3%); format: functional
SW-620 [2] = test: Cell cycle arrest in human SW620 cells assessed as accumulation at G2/M phase at 1 uM after 48 hrs using propidium iodide staining by flow cytometry (reference value: 9.1 +/- 0.3%); format: functional
HCT-116 [3] = test: Cytotoxicity against human HCT116 cells assessed as inhibition of cell viability at 10 uM after 24 hrs; conditions: HCT-116, 24 h
SW-620 [4] = test: Cell cycle arrest in human SW620 cells assessed as accumulation at S phase at 10 uM after 48 hrs using propidium iodide staining by flow cytometry (reference value: 43.1 +/- 1%); format: functional
SW-620 [5] = test: Cell cycle arrest in human SW620 cells assessed as accumulation at S phase after 48 hrs using propidium iodide staining by flow cytometry; format: functional, cell-based
SW-620 [6] = test: Cell cycle arrest in human SW620 cells assessed as accumulation at G0/G1 phase at 10 uM after 48 hrs using propidium iodide staining by flow cytometry (reference value: 47.8 +/- 1.2%); format: functional
HCT-116 [7] = test: Cytotoxicity against human HCT116 cells after 24 to 72 hrs; format: functional, cell-based
Outline: (§1)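 Cells seeded at 10^5 per well in RPMI 1640/10% FBS at 37 °C. Subconfluent cells exposed to 0, 0.1, 0.5, 1, 2, 5 or 10 μM for 48 h, or to 10 μM for 24, 48 and 72 h; ethanol vehicle, at most 0.01% v/v final. Cells trypsinized and counted by hemocytometer. Viability as % of control, means ± SD, three experiments in triplicate.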

SW-620 [8] = test: Cell cycle arrest in human SW620 cells assessed as accumulation at S phase at 5 uM after 48 hrs using propidium iodide staining by flow cytometry (reference value: 43.1 +/- 1%); format: functional
HCT-116 [9] = test: Cell cycle arrest in human HCT116 cells assessed as accumulation at G0/G1 phase at 5 uM after 48 hrs using propidium iodide staining by flow cytometry (reference value: 56.7 +/- 1.9%); format: functional
HCT-116 [10] = test: Cell cycle arrest in human HCT116 cells assessed as accumulation at S phase at 0.5 uM after 48 hrs using propidium iodide staining by flow cytometry (reference value: 36.3 +/- 1.7%); format: functional
SW-620 [11] = test: Cytotoxicity against human SW620 cells at 0.5 to 10 uM; format: functional, cell-based; conditions: TDE = time-dependent effect
Outline: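 SW-620 cells seeded at 10^5 per well in RPMI 1640 + 10% FBS at 37 °C, then treated when subconfluent with 0–10 μM for 48 h (or 10 μM for 24–72 h). Ethanol vehicle, at most 0.01% v/v final. Cells trypsinized and counted on a hemocytometer. Result given as % of control, means ± SD of three experiments in triplicate.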

SW-620 [12] = test: Cell cycle arrest in human SW620 cells assessed as accumulation at G2/M phase at 10 uM after 48 hrs using propidium iodide staining by flow cytometry (reference value: 9.1 +/- 0.3%); format: functional
SW-620 [13] = test: Cell cycle arrest in human SW620 cells assessed as accumulation at G0/G1 phase at 1 uM after 48 hrs using propidium iodide staining by flow cytometry (reference value: 47.8 +/- 1.2%); format: functional
HCT-116 [14] = test: Cell cycle arrest in human HCT116 cells assessed as accumulation at S phase at 0.1 uM after 48 hrs using propidium iodide staining by flow cytometry (reference value: 36.3 +/- 1.7%); format: functional
HCT-116 [15] = test: Cell cycle arrest in human HCT116 cells assessed as accumulation at S phase after 48 hrs using propidium iodide staining by flow cytometry; format: functional, cell-based
SW-620 [16] = test: Cytotoxicity against human SW620 cells assessed as cell viability at 0.1 to 2 uM after 24 to 72 hrs; format: functional, cell-based; outline: as §1
SW-620 [17] = test: Induction of apoptosis in human SW620 cells at 5 uM after 48 hrs using Annexin V-FITC and propidium iodide staining by flow cytometry (reference value: 3.8 +/- 2.1%); format: functional
Outline: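 Subconfluent cells in RPMI 1640 + 10% FBS treated with 0–10 μM for 48 h. Harvested cells incubated 10 min with FITC-annexin V/PI, then analysed by flow cytometry (488/525 nm for annexin V-FITC, 488/675 nm for PI). Reported as % apoptotic cells, means ± SD of three experiments in triplicate.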

SW-620 [18] = test: Cell cycle arrest in human SW620 cells assessed as accumulation at G0/G1 phase at 5 uM after 48 hrs using propidium iodide staining by flow cytometry (reference value: 47.8 +/- 1.2%); format: functional
HCT-116 [19] = test: Induction of apoptosis in human HCT116 cells expressing p21 siRNA assessed as increase of expression of cleaved caspase-9 and caspase-3 at 10 uM after 24 hrs by immunoblotting; format: functional, cell-based
Outline: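 Cells transfected with 100 nM scrambled or p21 siRNA for 4 h, then grown 24 h in complete medium and treated with 10 μM for 24 h. p21, caspase-9/-3 and cleaved forms analysed by 15% SDS-PAGE immunoblot with densitometry. Means ± SD, three experiments in triplicate.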

HCT-116 [20] = test: Decrease of cyclin E expression in human HCT116 cells after 24 hrs by immunoblotting; format: functional, cell-based
Outline: (§2)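 HCT-116 or SW-620 cells exposed to 0–10 μM for 24 h. Cells lysed in Tris/NaCl/EDTA/1% Triton X-100 buffer with protease and phosphatase inhibitors at 4 °C, protein measured by BCA. Lysates run on 10–12.5% SDS-PAGE and immunoblotted, ECL detection. Cdk2, cyclin A and cyclin E antibodies used at 1:500; β-actin as loading control.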

SW-620 [21] = test: Cytotoxicity against human SW620 cells after 24 to 72 hrs; format: functional, cell-based; outline: as §1
HCT-116 [22] = test: Cell cycle arrest in human HCT116 cells assessed as accumulation at S phase at 10 uM after 48 hrs using propidium iodide staining by flow cytometry (reference value: 36.3 +/- 1.7%); format: functional
HCT-116 [23] = test: Decrease of cyclin A expression in human HCT116 cells after 24 hrs by immunoblotting; format: functional, cell-based; outline: as §2
HCT-116 [24] = test: Induction of apoptosis in human HCT116 cells assessed as increase of expression of cleaved caspase-9 and caspase-3 after 24 hrs by immunoblotting; format: functional, cell-based
Outline: (§3)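 HCT-116 or SW-620 cells treated with 0–10 μM for 24 h, lysed, and run on 15% SDS-PAGE immunoblots. Probed for Bcl-2 (1:1000), Bax (1:500), caspase-9/-3 and their cleaved forms (1:1000), and β-actin (1:1000). Bands quantified by densitometry; means ± SD of three experiments in duplicate.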

HCT-116 [25] = test: Increase of p21 expression in human HCT116 cells at 0.1 to 10 uM after 24 hrs by immunoblotting; format: functional, cell-based
Outline: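 HCT-116 or SW-620 cells treated with 0–10 μM for 24 h. Lysates probed for p21 by SDS-PAGE immunoblotting with ECL detection; β-actin as loading control.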

SW-620 [26] = test: Induction of apoptosis in human SW620 cells assessed as increase of expression of cleaved caspase-9 and caspase-3 after 24 hrs by immunoblotting; format: functional, cell-based; outline: as §3

## CC(C)c1cccc(=O)c(O)c1 [HINOKITIOL]
SW-620 [1]
  Activity: 4.5%
SW-620 [2]
  Activity: 6.8%
HCT-116 [3]
  inhibition of viability at 10 µM: 27%
SW-620 [4]
  Activity: 87%
SW-620 [5]
  Activity: Dose-dependent effect
SW-620 [6]
  Activity: 11.5%
HCT-116 [7]
  IC50: 4.5 µM
  growth inhibition (GI): Dose-dependent effect
SW-620 [8]
  Activity: 51.9%
HCT-116 [9]
  Activity: 44.6%
HCT-116 [10]
  Activity: 35.4%
SW-620 [11]
  Activity: tde
SW-620 [12]
  Activity: 1.5%
SW-620 [13]
  Activity: 45.6%
HCT-116 [14]
  Activity: 34.4%
HCT-116 [15]
  Activity: Dose-dependent effect
SW-620 [16]
  Activity: Active
SW-620 [17]
  Activity: 53.1%
SW-620 [18]
  Activity: 40.8%
HCT-116 [19]
  Activity: inactive
HCT-116 [20]
  Activity: Dose-dependent effect
SW-620 [21]
  IC50: 4.4 µM
  growth inhibition (GI): Dose-dependent effect
HCT-116 [22]
  Activity: 53.8%
HCT-116 [23]
  Activity: Dose-dependent effect
HCT-116 [24]
  Activity: Dose-dependent effect
HCT-116 [25]
  Activity: Active
SW-620 [26]
  Activity: Dose-dependent effect
